Results on 2 compounds are retold here after ChEMBL document CHEMBL4020802, “Fused bi-heteroaryl substituted hydantoin compounds as TACE inhibitors” (Bioorg Med Chem Lett, 2017).

Bounds are passed on as bounds.

Data set [1] can be described thus: AUC in monkey at 10 mg/kg, po. Type of data set: ADME, organism-based, Macaca mulatta. The note with it: rhesus monkey, in vivo. The method in brief: (§1)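 Oral dosing of rats, dogs and monkeys, with compounds given as Na+ or HCl salts in a 0.4% HPMC formulation. Doses were 10 mg/kg in rat, 2 or 3 mg/kg in dog, and 3 or 10 mg/kg in monkey. Plasma exposure was reported as AUC in µM·h, and oral bioavailability as F%.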

Data set [2] is described as follows: Oral bioavailability in rat at 10 mg/kg. The note with it: in vivo. Type of data set: ADME, organism-based. The method in brief:
as §1

Data set [3] can be described thus: AUC in rat at 10 mg/kg, po. Format: ADME, organism-based. The note with it: in vivo. The method in brief: as §1
A short description of data set [4]: Oral bioavailability in dog at 3 mg/kg. The note with it: in vivo. Type of data set: ADME, organism-based, Canis lupus familiaris. Put shortly: as §1
Data set [5] is described as follows: Clearance in monkey at 1 mg/kg, iv. Format: ADME, organism-based, Macaca mulatta. The note with it: rhesus monkey, in vivo.
The nature of data set [6]: Clearance in dog at 0.5 mg/kg, iv. The note with it: in vivo. Format: ADME, organism-based, Canis lupus familiaris.
Data set [7] has as its target Disintegrin and metalloproteinase domain-containing protein 17 (Homo sapiens, UniProt P78536). Kind of data set: Inhibition of catalytic domain TACE (unknown origin) by FRET assay.
The nature of data set [8]: AUC in dog at 3 mg/kg, po. Type of data set: ADME, organism-based, Canis lupus familiaris. The note with it: in vivo. The method in brief:
as §1

Data set [9] is described as follows: Permeability from apical side to basolateral side in human Caco2 cells. Format: ADME, cell-based. The note with it: Caco-2, read-out: permeability. A general note: Caco-2 cells form a polarised layer with tight junctions and transporters.
The nature of data set [10]: Clearance in rat at 3 mg/kg, iv. The note with it: in vivo. Format: ADME, organism-based.
For data set [11], the system named is Blood. Briefly: Antiinflammatory activity in human whole blood assessed as inhibition of LPS-induced TNF-alpha release preincubated for 1 hr followed by LPS addition after 3.5 hrs by ELISA method. Type of data set: functional. (In an ELISA, binding on a coated surface is turned into a signal by an enzyme label.)
A short description of data set [12]: Oral bioavailability in monkey at 10 mg/kg. Type of data set: ADME, organism-based, Macaca mulatta. The note with it: rhesus monkey, in vivo. Put shortly:
as §1

Data set [13] in a line: AUC in rat. Type of data set: ADME. Also noted: concentration or dose not given beside the values. The note with it: in vivo.
The target of data set [14] is T1, Matrilysin (Homo sapiens, UniProt P09237).
T1 sequence (P09237 whole entry): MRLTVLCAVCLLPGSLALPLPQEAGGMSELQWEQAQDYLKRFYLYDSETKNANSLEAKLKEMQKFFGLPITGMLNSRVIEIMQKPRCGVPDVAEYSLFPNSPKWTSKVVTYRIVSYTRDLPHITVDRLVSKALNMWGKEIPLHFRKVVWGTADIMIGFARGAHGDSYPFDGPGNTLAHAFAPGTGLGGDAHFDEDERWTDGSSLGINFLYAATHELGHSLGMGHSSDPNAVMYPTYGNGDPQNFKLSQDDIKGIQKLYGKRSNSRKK
Briefly: Inhibition of MMP7 (unknown origin).

Data set [15] has as its target 72 kDa type IV collagenase (Homo sapiens, UniProt P08253). Briefly: Inhibition of MMP2 (unknown origin).
Data set [16] addresses Stromelysin-1 (Homo sapiens, UniProt P08254). Kind of data set: Inhibition of MMP3 (unknown origin).
The target in data set [17] is Collagenase 3 (Homo sapiens, UniProt P45452). Briefly: Inhibition of MMP13 (unknown origin).
Data set [18] can be described thus: Oral bioavailability in monkey at 3 mg/kg. Format: ADME, organism-based, Macaca mulatta. The note with it: rhesus monkey, in vivo. Put shortly:
as §1

The target in data set [19] is Matrix metalloproteinase-9 (Homo sapiens, UniProt P14780). Kind of data set: Inhibition of MMP9 (unknown origin).
A short description of data set [20]: AUC in monkey at 3 mg/kg, po. Type of data set: ADME, organism-based, Macaca mulatta. The note with it: rhesus monkey, in vivo. Put shortly:
as §1

Data set [21] addresses T2, Disintegrin and metalloproteinase domain-containing protein 10 (Homo sapiens, UniProt O14672).
T2 sequence (O14672 whole entry): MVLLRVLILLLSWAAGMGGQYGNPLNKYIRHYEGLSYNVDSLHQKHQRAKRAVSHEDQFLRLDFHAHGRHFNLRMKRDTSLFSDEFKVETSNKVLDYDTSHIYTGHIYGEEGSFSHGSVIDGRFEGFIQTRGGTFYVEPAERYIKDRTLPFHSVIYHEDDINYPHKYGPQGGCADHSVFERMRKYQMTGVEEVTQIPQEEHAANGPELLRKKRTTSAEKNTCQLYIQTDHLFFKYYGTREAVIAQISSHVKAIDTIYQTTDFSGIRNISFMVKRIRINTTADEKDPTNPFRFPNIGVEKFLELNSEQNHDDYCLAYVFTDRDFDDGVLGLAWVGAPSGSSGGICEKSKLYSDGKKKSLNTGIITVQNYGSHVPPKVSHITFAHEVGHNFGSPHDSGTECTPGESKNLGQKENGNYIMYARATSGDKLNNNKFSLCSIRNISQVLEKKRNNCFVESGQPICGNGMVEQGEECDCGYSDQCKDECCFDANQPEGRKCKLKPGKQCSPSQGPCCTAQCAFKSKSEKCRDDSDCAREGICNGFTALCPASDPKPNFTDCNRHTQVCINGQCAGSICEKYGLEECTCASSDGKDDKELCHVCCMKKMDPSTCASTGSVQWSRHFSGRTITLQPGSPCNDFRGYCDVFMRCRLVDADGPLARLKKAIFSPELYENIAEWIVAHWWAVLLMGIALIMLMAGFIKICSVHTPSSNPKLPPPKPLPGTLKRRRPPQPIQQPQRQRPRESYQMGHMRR
Briefly: Inhibition of ADAM10 (unknown origin).

The target of data set [22] is Matrix metalloproteinase-14 (Homo sapiens, UniProt P50281). Briefly: Inhibition of MMP14 (unknown origin).
For data set [23], the target named is T3, Interstitial collagenase (Homo sapiens, UniProt P03956).
T3 sequence (P03956 whole entry): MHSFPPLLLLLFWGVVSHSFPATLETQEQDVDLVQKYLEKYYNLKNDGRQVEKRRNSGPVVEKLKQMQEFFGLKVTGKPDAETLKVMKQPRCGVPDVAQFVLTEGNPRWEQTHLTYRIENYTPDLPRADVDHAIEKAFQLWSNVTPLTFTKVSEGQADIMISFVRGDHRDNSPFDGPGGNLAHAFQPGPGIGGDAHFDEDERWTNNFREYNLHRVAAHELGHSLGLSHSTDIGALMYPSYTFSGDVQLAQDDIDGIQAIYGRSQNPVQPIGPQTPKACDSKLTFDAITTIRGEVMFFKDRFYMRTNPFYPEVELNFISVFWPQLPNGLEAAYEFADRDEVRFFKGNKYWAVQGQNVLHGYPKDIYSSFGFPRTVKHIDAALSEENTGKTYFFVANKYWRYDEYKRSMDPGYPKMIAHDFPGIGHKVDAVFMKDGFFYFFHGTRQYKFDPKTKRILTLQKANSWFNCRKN
Kind of data set: Inhibition of MMP1 (unknown origin).

Chain of Disintegrin and metalloproteinase domain-containing protein 17 (P78536 whole entry, the tested form may be a part): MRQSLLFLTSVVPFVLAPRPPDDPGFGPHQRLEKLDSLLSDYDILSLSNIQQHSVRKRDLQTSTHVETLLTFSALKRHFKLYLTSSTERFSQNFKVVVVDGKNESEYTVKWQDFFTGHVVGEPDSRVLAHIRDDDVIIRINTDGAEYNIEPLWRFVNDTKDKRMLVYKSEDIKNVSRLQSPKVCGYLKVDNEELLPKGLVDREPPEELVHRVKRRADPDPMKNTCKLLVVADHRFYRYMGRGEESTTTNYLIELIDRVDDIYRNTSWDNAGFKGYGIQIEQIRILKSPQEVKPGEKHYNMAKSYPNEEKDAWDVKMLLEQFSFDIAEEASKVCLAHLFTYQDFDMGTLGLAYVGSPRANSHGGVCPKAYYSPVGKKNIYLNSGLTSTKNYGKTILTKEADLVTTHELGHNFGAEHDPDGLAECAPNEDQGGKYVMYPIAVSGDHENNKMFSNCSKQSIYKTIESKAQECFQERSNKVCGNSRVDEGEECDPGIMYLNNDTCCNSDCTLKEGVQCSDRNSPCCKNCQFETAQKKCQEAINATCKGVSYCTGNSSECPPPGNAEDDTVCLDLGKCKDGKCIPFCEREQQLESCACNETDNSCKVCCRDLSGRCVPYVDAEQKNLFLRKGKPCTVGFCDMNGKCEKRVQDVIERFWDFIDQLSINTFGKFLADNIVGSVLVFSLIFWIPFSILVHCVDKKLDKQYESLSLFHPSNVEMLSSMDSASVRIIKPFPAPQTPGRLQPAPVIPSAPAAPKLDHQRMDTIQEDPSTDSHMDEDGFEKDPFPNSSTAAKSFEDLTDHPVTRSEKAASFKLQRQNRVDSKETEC
Chain of Matrix metalloproteinase-9 (P14780 whole entry): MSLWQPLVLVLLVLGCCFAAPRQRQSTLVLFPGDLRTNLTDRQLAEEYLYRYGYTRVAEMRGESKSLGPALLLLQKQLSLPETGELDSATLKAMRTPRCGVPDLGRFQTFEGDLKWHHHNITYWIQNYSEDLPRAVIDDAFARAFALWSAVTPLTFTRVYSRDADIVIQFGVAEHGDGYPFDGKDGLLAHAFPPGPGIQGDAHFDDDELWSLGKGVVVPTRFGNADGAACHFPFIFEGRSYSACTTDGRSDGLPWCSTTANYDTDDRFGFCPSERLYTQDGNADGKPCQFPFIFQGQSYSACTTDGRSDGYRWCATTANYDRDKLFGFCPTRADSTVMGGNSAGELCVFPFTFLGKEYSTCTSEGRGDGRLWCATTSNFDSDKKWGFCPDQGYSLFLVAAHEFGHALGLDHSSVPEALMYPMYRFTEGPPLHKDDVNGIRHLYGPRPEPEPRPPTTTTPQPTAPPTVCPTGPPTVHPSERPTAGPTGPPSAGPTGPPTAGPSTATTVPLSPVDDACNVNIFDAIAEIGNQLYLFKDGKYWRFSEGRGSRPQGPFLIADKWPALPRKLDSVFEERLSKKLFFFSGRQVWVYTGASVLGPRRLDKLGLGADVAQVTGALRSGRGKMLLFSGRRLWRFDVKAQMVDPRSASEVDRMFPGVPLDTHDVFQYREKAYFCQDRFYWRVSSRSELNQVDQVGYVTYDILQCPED
Chain of 72 kDa type IV collagenase (P08253 whole entry): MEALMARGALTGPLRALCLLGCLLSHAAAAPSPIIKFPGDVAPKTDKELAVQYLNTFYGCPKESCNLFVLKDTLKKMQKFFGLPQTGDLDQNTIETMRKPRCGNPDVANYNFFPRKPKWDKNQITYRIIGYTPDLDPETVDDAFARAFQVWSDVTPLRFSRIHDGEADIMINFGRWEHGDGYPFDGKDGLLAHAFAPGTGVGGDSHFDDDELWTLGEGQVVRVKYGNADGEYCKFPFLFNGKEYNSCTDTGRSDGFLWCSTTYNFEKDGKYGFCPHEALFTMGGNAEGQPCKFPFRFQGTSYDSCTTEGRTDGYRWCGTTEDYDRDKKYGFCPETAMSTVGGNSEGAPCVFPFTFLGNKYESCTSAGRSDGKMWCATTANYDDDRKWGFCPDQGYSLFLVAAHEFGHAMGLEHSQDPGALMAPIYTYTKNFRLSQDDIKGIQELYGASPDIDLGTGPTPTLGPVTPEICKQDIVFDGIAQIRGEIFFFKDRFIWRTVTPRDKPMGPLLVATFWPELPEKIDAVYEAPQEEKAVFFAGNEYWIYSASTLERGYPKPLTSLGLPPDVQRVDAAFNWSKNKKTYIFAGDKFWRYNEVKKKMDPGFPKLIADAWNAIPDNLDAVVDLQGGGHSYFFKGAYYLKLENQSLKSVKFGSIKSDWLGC
Chain of Stromelysin-1 (P08254 whole entry): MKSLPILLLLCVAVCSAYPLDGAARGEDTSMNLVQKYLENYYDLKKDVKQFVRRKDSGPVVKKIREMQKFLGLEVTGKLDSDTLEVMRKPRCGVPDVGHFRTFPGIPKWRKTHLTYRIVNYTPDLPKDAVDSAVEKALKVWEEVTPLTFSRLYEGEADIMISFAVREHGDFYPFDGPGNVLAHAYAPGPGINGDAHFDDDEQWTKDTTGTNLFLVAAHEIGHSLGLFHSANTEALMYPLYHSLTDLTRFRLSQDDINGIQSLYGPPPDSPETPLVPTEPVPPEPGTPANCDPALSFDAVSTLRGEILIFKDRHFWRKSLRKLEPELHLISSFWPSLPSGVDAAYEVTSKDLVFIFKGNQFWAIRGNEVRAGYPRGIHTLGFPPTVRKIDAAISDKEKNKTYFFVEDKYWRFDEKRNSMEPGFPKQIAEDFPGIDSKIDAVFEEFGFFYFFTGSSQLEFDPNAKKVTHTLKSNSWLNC

For `COc1ccc2c(c1)C(=O)N(C[C@@]1(c3cc4ncccc4o3)NC(=O)NC1=O)C2`, the AUC was 22 µM·h in data set [1], 10 µM·h in data set [3], 41 µM·h in [8] and 27 µM·h in data set [13]. Also, the results for the bioavailability in data set [2], in data set [4] and in data set [12] were 35%, 82% and 46%, respectively. Besides, the clearance in [5] is 11 mL/min/kg; in data set [6], 3 mL/min/kg; in [10], 15 mL/min/kg. The Ki in data set [7] was 0.5 nM. In [9], the Papp A→B worked out at 1.2 ×10⁻⁶ cm/s. Further, in data set [11], the IC50 was determined as 290 nM.

As for `COc1ccc2c(c1)C(=O)N(C[C@@]1(c3cc4cnccc4o3)NC(=O)NC1=O)C2`, the IC50 in [14] is over 40000 nM; in [15], 533 nM; in [16] it was 5500 nM; in data set [17], 684 nM; in data set [19] it was 1760 nM; in data set [11], 270 nM. For the same compound, the IC50 in data set [22] is 239 nM; in data set [23], 4710 nM. Further, the bioavailability in [2] came out at 58%; in data set [4], 98%; in data set [18] it was 19%. Besides, the AUC was 11 µM·h in [3], 52 µM·h in data set [8], 10 µM·h in data set [20] and 13 µM·h in [13]. In addition, the results for the clearance in [5], in data set [6] and in [10] were 7 mL/min/kg, 3 mL/min/kg and 23 mL/min/kg, respectively. The Ki in data set [7] came out at 0.7 nM; in [21], 144 nM. Further, the Papp A→B in data set [9] stood at 1.5 ×10⁻⁶ cm/s.

For orientation: AUC means the area under the concentration-time curve, a measure of exposure. Usually bioavailability stands for dose-corrected exposure relative to a reference, in per cent. By clearance is commonly meant the volume of plasma or blood freed of the substance per unit of time. As a reminder, the Ki is a measure of affinity in units of concentration, obtained from inhibition or displacement. The term IC50 denotes the concentration at which inhibition is half-maximal.
